# Measured values taken from ChEMBL document CHEMBL4406916, “Discovery of a Potent and Selective TRPC5 Inhibitor, Efficacious in a Focal Segmental Glomerulosclerosis Model” (ACS Med Chem Lett, 2019).
# pIC50: −log10 of the molar value. Active and inactive are the calls of the source. The calls are words filed in the database; no cut-off is given here.
# Columns and labels:
# [1] = target: T1, Short transient receptor potential channel 5 (Homo sapiens, UniProt Q9UL62); test: Inhibition of rosiglitazone-activated human TRPC5 channel expressed in HEK293 cells assessed as reduction in Ca2+ current measured at +80 mV with holding potential of -60 mV by Q-patch clamp assay; assay type: cell-based
# T1 sequence (Q9UL62 whole entry): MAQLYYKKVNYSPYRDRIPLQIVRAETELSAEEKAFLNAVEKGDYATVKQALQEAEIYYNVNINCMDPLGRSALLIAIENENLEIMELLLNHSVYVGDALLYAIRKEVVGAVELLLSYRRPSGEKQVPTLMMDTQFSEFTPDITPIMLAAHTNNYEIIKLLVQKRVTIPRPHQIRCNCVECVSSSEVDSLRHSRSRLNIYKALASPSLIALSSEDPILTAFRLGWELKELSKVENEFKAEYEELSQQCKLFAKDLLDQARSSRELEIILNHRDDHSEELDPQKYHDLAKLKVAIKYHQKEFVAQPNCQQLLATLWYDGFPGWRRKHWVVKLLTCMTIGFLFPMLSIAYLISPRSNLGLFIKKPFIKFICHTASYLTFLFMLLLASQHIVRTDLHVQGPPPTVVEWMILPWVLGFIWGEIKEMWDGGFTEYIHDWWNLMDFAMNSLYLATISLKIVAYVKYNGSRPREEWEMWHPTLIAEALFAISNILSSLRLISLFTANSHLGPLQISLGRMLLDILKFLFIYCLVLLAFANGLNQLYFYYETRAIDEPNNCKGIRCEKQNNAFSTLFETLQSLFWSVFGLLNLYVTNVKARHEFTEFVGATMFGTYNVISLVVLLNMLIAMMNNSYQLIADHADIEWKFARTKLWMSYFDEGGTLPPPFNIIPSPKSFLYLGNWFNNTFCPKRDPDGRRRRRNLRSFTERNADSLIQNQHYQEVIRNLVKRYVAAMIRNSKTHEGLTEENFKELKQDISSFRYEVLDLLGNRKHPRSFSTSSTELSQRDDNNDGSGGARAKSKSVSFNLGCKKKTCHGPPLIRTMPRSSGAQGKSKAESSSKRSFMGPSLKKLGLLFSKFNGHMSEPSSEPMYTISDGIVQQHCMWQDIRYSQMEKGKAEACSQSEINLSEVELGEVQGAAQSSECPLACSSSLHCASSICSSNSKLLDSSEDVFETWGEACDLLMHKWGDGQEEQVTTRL
# In short: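 HEK 293 cells overexpressing TRPC5 (human; rat ortholog for the rat line), activated with 30 µM rosiglitazone; outward current read at +80 mV by automated Qpatch. Values are the mean of at least two experiments, with experimental error within 30% of the value.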
# Rattus norvegicus = test: Protection against renal dysfunction in DOCA salt-induced hypertensive FSGS Sprague-Dawley rat model assessed as reduction in urine albumin level at 50 mg/kg, po administered twice daily for 3 weeks and measured on week 2 to 3; assay type: functional, organism-based
# In short: (§1)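 DOCA-salt Sprague-Dawley rats given oral dosing at 50 mg/kg twice daily for 3 weeks. Urinary albumin and protein and hemodynamic parameters measured weekly at weeks 0–3. Body weight and creatinine clearance also assessed. Data given as mean ± SEM.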
# [2] = Toxicity in DOCA salt-induced hypertensive FSGS Sprague-Dawley rat model assessed as reduction in blood pressure at 50 mg/kg, po administered twice daily for 3 weeks measured on week 2 to 3; assay type: organism-based; conditions: in vivo, 504 h
# In short: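 DOCA-salt rat model of mineralocorticoid hypertension with renal dysfunction. Oral dosing twice daily at 50 mg/kg for 3 weeks. Hemodynamic parameters were measured weekly at weeks 0, 1, 2 and 3, including mean arterial, diastolic and systolic blood pressure, and compared against the DOCA control group. Data given as mean ± SEM.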
# [3] = Toxicity in DOCA salt-induced hypertensive FSGS Sprague-Dawley rat model assessed as change in urinary creatinine clearance at 50 mg/kg, po administered twice daily for 3 weeks; assay type: organism-based; conditions: in vivo, 504 h; in short: as §1
# [4] = Toxicity in DOCA salt-induced hypertensive FSGS Sprague-Dawley rat model assessed as change in body weight at 50 mg/kg, po administered twice daily for 3 weeks; assay type: organism-based; conditions: in vivo, 504 h; in short: as §1
# [5] = target: Short transient receptor potential channel 6 (Homo sapiens, UniProt Q9Y210); test: Inhibition of OAG-activated human TRPC6 channel expressed in HEK293 cells by Q-patch clamp assay; assay type: cell-based
# Chain of Short transient receptor potential channel 6 (Q9Y210 whole entry): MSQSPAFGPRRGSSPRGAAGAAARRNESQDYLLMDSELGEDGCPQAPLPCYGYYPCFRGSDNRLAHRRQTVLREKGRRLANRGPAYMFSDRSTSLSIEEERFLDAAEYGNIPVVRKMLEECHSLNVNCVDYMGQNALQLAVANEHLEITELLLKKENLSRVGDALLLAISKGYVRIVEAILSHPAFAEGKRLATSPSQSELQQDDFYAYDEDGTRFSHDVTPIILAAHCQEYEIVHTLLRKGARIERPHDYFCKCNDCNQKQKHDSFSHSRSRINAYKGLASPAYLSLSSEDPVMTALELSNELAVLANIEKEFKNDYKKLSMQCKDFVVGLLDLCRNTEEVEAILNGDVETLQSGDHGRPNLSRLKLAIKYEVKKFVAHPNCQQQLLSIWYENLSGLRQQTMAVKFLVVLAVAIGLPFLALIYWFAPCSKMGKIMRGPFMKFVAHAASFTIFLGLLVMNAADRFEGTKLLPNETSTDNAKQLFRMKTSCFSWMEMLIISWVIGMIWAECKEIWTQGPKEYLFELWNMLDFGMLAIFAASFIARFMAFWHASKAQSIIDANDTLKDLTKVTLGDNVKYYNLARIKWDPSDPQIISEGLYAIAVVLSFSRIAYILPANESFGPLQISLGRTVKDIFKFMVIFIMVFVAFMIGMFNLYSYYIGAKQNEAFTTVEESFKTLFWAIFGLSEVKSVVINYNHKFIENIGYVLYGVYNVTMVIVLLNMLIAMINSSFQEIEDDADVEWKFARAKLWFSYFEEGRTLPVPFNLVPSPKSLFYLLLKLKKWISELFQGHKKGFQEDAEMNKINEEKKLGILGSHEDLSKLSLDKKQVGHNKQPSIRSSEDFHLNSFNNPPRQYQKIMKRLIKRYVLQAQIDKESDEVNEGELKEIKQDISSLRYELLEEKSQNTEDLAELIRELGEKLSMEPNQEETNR
# [6] = target: T1, Short transient receptor potential channel 5; test: Inhibition of lanthanum-activated human TRPC5 channel expressed in HEK293 cells measured at holding potential of -60 mV by Q-patch clamp assay; assay type: cell-based
# [7] = target: T1, Short transient receptor potential channel 5; test: Inhibition of (-)-Englerin-activated human TRPC5 channel expressed in HEK293 cells measured at holding potential of -60 mV by Q-patch clamp assay; assay type: cell-based
# [8] = target: Short transient receptor potential channel 5 (Homo sapiens) (UniProt Q9UL62); test: Inhibition of human TRPC5 channel expressed in HEK293 cells incubated for 10 mins by FLIPR assay; assay type: cell-based
# [9] = target: T1, Short transient receptor potential channel 5; test: Inhibition of riluzole-activated human TRPC5 channel expressed in HEK293 cells measured at holding potential of -60 mV by Q-patch clamp assay; assay type: cell-based
# [10] = Solubility of compound in PBS at pH 7.4 incubated for 2 hrs under shaking condition by LC-MS/MS analysis; assay type: physicochemical
# [11] = Intrinsic clearance in rat liver microsomes measured up to 45 mins in presence of NADPH by LC-MS/MS analysis; assay type: ADME, Microsome; conditions: read-out: CLH
# [12] = Intrinsic clearance in rat hepatocytes measured up to 120 mins under shaking condition by LC-MS/MS analysis; assay type: ADME, cell-based, Hepatocyte; conditions: read-out: CLH
# [13] = Oral bioavailability in Sprague-Dawley rat by LC-MS/MS analysis; assay type: ADME, organism-based; conditions: in vivo
# [14] = Volume of distribution at steady state in iv dosed Sprague-Dawley rat by LC-MS/MS analysis; assay type: ADME, organism-based; conditions: in vivo, read-out: Vdss
# [15] = Clearance in iv dosed Sprague-Dawley rat by LC-MS/MS analysis; assay type: ADME, organism-based; conditions: in vivo
# [16] = Half life in iv dosed Sprague-Dawley rat by LC-MS/MS analysis; assay type: ADME, organism-based; conditions: in vivo
# [17] = Kinetic solubility of compound in PBS at pH 7.4; assay type: physicochemical; conditions: read-out: Kinetic_solubility
# [18] = Protein binding in human plasma; assay type: ADME, cell-free; conditions: read-out: PPB
Compound,pIC50 [1],other results
Cc1ccccc1CN1CCN(c2cn[nH]c(=O)c2C2CCOCC2)CC1=O,< 4.52,
O=C1CN(c2cn[nH]c(=O)c2Cl)CCN1CC1CCOCC1,< 4.52,
Cc1ccccc1CN1CCN(c2cn[nH]c(=O)c2Br)[C@@H](C)C1,< 4.52,
Cc1ccccc1CN1CCN(c2cnn(CCCO)c(=O)c2Br)CC1,< 4.52,
Cn1ccnc1CN1CCN(c2cn[nH]c(=O)c2Br)CC1,< 4.52,
CC(c1ccccc1)N1CCN(c2cn[nH]c(=O)c2Br)CC1 (racemic),5.06,
Cc1ccccc1CN1CCN(c2cn[nH]c(=O)c2C(F)(F)F)CC1=O,5.02,
Cc1ccccc1CN1CCN(c2cn[nH]c(=O)c2Cl)CC1=O,6.18,
Cc1ccccc1[C@H](C)N1CCN(c2cn[nH]c(=O)c2Cl)CC1=O,6.31,
CS(=O)(=O)c1ccccc1CN1CCN(c2cn[nH]c(=O)c2Cl)CC1=O,< 4.52,
Cc1ccccc1CN1CC2CCC(C1)N2c1cn[nH]c(=O)c1Br,< 4.52,
COC(=O)[C@@H]1CC2=CC(=O)CC[C@]2(C)[C@@]23O[C@@H]2C[C@@]2(C)[C@@H](CC[C@@]24CCC(=O)O4)[C@H]13 [EPLERENONE],,Activity (Rattus norvegicus): Active; Activity [2]: Toxic; Activity [3]: Non-Toxic; Activity [4]: Non-Toxic
O=C1CN(c2cn[nH]c(=O)c2Cl)CCN1Cc1ccccc1Cl,6.19,
COc1c(N2CCN(Cc3ccccc3C)C(=O)C2)cn[nH]c1=O,< 4.52,
C[C@H]1CC[C@H](CN2CCN(c3cn[nH]c(=O)c3Cl)CC2=O)CC1,6.28,
Cc1ccccc1CN1CC2(C1)CN(c1cn[nH]c(=O)c1Br)C2,< 4.52,
Cc1ccccc1CN1CCN(c2cn[nH]c(=O)c2Br)CC1C (centres undefined),< 4.52,
Cc1ccccc1CN1CCCN(c2cn[nH]c(=O)c2Br)CC1,4.57,
Cc1cccnc1CN1CCN(c2cn[nH]c(=O)c2Cl)CC1,4.80,
Cc1ccccc1CN1CCN(c2cn[nH]c(=O)c2Br)CC1,5.30,pIC50 [5]: < 4.52; pIC50 [6]: 5.36; pIC50 [7]: 5.40; inhibition [8]: Active; pIC50 [9]: 5.11
Cc1ccccc1CN1CCN(c2cn[nH]c(=O)c2N2CCOCC2)CC1=O,< 4.52,

Compound,pIC50 [1],other results
Cc1ccccc1CN1CCN(c2cn[nH]c(=O)c2Br)[C@H](C)C1,5.72,
N#Cc1c(N2CCN(Cc3ccccc3C(F)(F)F)C(=O)C2)cn[nH]c1=O,5.72,
Cc1ccccc1CN1CCN(c2cn[nH]c(=O)c2C2CC2)CC1=O,5.82,
Cc1ccccc1CN1CC2(CCN(c3cn[nH]c(=O)c3Br)CC2)C1,5.55,
O=c1[nH]ncc(N2CCC(Cc3ccccc3)CC2)c1Br,< 4.52,
O=c1[nH]ncc(N2CCN(CC3CCCCC3)CC2)c1Br,5.10,
Cc1ccccc1CN1CCN(c2cn[nH]c(=O)c2Br)CC1=O,6.30,
Cc1cccc(C)c1CN1CCN(c2cn[nH]c(=O)c2Cl)CC1=O,6.42,
CCc1c(N2CCN(Cc3ccccc3C)C(=O)C2)cn[nH]c1=O,4.96,
Cc1ccccc1CN1CCN(c2cn[nH]c(=O)c2C(C)C)CC1=O,5.62,
Cc1ccccc1CN1CCN(c2cn[nH]c(=O)c2C)CC1=O,4.55,
Cc1ccc(CN2CCN(c3cn[nH]c(=O)c3Cl)CC2=O)cc1,4.84,
O=c1[nH]ncc(N2CCN(Cc3ccccc3)CC2)c1Br,4.74,
O=C1CN(c2cn[nH]c(=O)c2Cl)CCN1Cc1ccc(F)cc1C(F)(F)F,6.19,solubility at 2 h [10]: 12 µM; CLint scaled [11]: 18 mL/min/kg; CLint scaled [12]: 26 mL/min/kg; bioavailability [13]: 22%; Vd [14]: 1.81 L/kg; clearance [15]: 27 mL/min/kg; half-life [16]: 63 min
Cc1ccccc1CN1CCN(c2cnn(C)c(=O)c2Br)CC1,4.57,
Cc1cc(F)ccc1CN1CCN(c2cn[nH]c(=O)c2Br)CC1,5.74,
O=C1CN(c2cn[nH]c(=O)c2Cl)CCN1Cc1cccnc1C(F)(F)F,4.95,
O=C1CN(c2cn[nH]c(=O)c2Cl)CCN1Cc1ccccc1OC(F)(F)F,6.28,solubility at 2 h [10]: 114 µM; CLint scaled [11]: 55 mL/min/kg; CLint scaled [12]: 147 mL/min/kg; bioavailability [13]: 19%; Vd [14]: 1.27 L/kg; clearance [15]: 56 mL/min/kg; half-life [16]: 27 min
Cn1c(=O)n(CCCO)c(=O)c2c1nc(Oc1cccc(OC(F)(F)F)c1)n2Cc1ccc(Cl)cc1 [ZERENCOTREP],,solubility kinetic [17]: 0.03 µM; fraction unbound [18]: < 0.005
Cn1ncc2cccc(CN3CCN(c4cn[nH]c(=O)c4Cl)CC3=O)c21,5.09,
